How the values were obtained:
Assay type in all cases: biochemical
[1] = biological target: hrDPP IV (Homo sapiens, UniProt P27487); test: Inhibition of hrDPP IV
How it was run: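 Recombinant human DPP IV, 0.01 μg per well, in 25 mM Tris, 1 mg mL−1 BSA, pH 8.0. Enzyme preincubated 30 min at 37 °C with test compound […]. Residual activity was read with 50 μM H-Gly-Pro-AMC as fluorescence increase over 60 min at 37 °C, 360/460 nm. Triplicate wells, repeated twice. IC50 determined graphically.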

[2] = biological target: T1, human recombinant (hr) FAP (Homo sapiens, UniProt Q12884); test: Inhibition of hrFAP
T1 sequence (Q12884 1-760): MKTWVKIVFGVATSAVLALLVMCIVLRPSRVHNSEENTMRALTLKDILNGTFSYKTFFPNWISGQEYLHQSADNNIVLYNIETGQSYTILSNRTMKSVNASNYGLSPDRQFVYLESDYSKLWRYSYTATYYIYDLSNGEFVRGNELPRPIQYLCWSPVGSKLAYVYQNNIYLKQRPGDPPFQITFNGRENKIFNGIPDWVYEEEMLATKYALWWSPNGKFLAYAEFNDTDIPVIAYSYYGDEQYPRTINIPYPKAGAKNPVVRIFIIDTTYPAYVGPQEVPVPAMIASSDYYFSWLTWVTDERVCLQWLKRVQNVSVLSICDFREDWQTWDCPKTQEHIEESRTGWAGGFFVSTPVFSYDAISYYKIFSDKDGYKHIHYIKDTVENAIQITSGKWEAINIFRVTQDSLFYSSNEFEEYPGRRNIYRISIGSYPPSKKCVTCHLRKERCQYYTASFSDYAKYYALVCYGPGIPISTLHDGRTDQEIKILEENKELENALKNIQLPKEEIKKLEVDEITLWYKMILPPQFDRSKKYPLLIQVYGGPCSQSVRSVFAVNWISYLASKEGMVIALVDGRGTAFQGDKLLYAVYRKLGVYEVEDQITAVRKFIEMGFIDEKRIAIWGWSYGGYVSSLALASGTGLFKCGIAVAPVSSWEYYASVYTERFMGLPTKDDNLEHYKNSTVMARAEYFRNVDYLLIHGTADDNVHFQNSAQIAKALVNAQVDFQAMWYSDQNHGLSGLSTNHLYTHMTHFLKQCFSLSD
How it was run: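 Recombinant human FAP, 0.01 μg per well, in 50 mM Tris, 1 M NaCl, 1 mg mL−1 BSA, pH 7.5. Preincubated 30 min at 37 °C with test compound at 5, 10, 20, 50 and 100 nM. Then 50 μM Z-Gly-Pro-AMC was added and the fluorescence increase followed for 60 min at 37 °C (λex/λem 360/460 nm). Triplicate wells, experiment repeated twice. IC50 determined graphically; Ki calculated.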

[3] = biological target: T2, hrPREP (Homo sapiens, UniProt P48147); test: Inhibition of hrPREP
T2 sequence (P48147 1-710): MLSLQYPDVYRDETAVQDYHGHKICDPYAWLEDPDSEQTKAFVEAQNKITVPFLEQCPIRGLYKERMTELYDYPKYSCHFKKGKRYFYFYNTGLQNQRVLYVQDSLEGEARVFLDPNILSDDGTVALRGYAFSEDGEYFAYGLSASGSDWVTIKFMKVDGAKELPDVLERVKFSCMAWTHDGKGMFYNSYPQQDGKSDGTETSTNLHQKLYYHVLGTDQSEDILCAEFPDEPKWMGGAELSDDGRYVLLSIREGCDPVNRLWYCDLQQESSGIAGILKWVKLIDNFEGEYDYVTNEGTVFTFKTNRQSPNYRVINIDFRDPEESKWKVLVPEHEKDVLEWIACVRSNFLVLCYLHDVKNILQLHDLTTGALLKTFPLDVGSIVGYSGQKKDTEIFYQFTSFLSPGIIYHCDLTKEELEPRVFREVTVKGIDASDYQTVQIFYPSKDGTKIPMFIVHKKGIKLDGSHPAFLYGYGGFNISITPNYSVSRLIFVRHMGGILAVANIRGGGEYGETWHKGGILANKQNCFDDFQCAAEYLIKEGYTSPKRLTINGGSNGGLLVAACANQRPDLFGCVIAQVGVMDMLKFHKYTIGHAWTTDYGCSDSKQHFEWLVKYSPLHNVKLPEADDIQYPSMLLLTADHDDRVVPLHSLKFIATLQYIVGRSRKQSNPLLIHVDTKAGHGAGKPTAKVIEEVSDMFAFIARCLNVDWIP

Chain of hrDPP IV (P27487 whole entry): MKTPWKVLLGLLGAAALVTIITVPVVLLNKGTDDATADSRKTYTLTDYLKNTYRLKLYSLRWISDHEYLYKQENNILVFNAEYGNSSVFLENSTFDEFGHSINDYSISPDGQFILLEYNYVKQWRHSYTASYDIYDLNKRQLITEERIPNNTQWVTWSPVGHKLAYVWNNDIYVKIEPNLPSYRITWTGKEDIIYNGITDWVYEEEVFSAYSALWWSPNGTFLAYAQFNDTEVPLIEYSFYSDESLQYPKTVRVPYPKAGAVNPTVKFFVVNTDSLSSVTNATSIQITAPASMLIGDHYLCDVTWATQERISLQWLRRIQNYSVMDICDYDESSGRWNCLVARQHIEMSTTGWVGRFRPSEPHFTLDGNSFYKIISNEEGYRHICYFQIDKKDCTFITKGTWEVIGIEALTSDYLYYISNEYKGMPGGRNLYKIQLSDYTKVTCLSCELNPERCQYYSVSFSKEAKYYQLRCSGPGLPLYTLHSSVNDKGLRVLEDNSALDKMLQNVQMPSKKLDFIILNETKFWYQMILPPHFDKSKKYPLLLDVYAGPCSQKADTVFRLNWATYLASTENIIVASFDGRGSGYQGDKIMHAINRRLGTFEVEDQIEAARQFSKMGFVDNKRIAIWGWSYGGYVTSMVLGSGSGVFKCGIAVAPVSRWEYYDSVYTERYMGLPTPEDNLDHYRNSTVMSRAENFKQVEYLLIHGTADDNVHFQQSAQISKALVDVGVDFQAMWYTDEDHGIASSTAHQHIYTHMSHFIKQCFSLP

IC50 [1]: > 100 µM
selectivity index SI FAP/DPP IV ([1]; FAP with respect to DPP IV): higher than 3300
IC50 [2]: 0.03 ± 0.005 µM
Ki [2]: 0.012 ± 0.0018 µM
IC50 [3]: > 100 µM
selectivity index SI FAP/PREP ([3]; FAP with respect to PREP): higher than 3300
Structure (SMILES): N#C[C@@H]1CCCN1C(=O)CNC(=O)c1ccnc2ccc(Br)cc12 [compound 5, (S)-6-bromo-N-(2-(2-cyanopyrrolidin-1-yl)-2-oxoethyl)quinoline-4-carboxamide]

Reference: paper PMC9072645 (RSC Advances, 2019)
